Measurements: ChEMBL document CHEMBL3526142, “Biotransformation of a novel antimitotic agent, I-387, by mouse, rat, dog, monkey, and human liver microsomes and in vivo pharmacokinetics in mice” (Drug Metab Dispos, 2011)

Experiments:
[1] = AUC (infinity) in ICR mouse at 5 mg/kg, ip by LC-MS/MS analysis; format: ADME, organism-based; set-up: time infinity, dose 5 mg/kg, route intraperitoneal; details: plasma
Method in brief: (§1)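 Male ICR mice (5–6 weeks, 20–25 g), single doses of 1, 5 or 15 mg/kg in 10% DMSO/PEG300, given iv by tail vein, ip, or orally by gavage. Three to four mice per time point, euthanized under isoflurane, blood drawn from posterior vena cava. Plasma protein precipitated with acetonitrile containing internal standard, then LC-MS/MS (MRM m/z 388.2→192). Noncompartmental analysis of mean concentration-time data, AUCinf by trapezoidal rule with extrapolation, CL = dose/AUCinf, Cmax read from the curve. F = (AUCnon-iv × dose iv)/(AUCiv × dose non-iv). n = 3 per dose group.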

[2] = Terminal half life in ICR mouse at 1 mg/kg, po via gavage by LC-MS/MS analysis; format: ADME, organism-based; set-up: dose 1 mg/kg, route oral; details: in vivo, read-out: beta t1/2 (converted)
Method in brief: (§2)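 Male ICR mice (20–25 g) given the compound intraperitoneally or by gavage in 10% DMSO/PEG300. Three to four mice were sacrificed per time point and plasma collected from the vena cava. Plasma was precipitated with acetonitrile containing internal standard and analysed by LC-MS/MS. Noncompartmental analysis of mean concentration-time data: terminal t1/2 = ln2/λz; Tmax by inspection; n = 3/dose group.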

[3] = Cmax in ICR mouse at 1 mg/kg, po via gavage by LC-MS/MS analysis; format: ADME, organism-based; set-up: dose 1 mg/kg, route oral; details: in vivo; method in brief: as §1
[4] = Mean residence time (infinity) in ICR mouse at 5 mg/kg, po via gavage by LC-MS/MS analysis; format: ADME, organism-based; set-up: dose 5 mg/kg, route oral; details: in vivo; method in brief: as §1
[5] = Oral bioavailability in ICR mouse at 5 mg/kg via gavage after 30 mins by LC-MS/MS analysis; format: ADME, organism-based; details: in vivo
Method in brief: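 Male ICR mice (5–6 weeks, 20–25 g) dosed by gavage in 10% DMSO in PEG300. Three to four mice per time point were euthanized under isoflurane and blood taken from the posterior vena cava. Plasma was acetonitrile-precipitated and analysed by LC-MS/MS (MRM m/z 388.2→192). Tmax read by visual inspection. F = (AUC_oral × dose_iv)/(AUC_iv × dose_oral), with AUC_inf by trapezoidal rule; n = 3/dose group.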

[6] = Mean residence time (infinity) in ICR mouse at 15 mg/kg, po via gavage by LC-MS/MS analysis; format: ADME, organism-based; set-up: dose 15 mg/kg, route oral; details: in vivo; method in brief: as §1
[7] = Cmax in ICR mouse at 15 mg/kg, po via gavage by LC-MS/MS analysis; format: ADME, organism-based; set-up: dose 15 mg/kg, route oral; details: in vivo; method in brief: as §1
[8] = Metabolic stability in monkey liver microsomes assessed as half life during phase 1 at 0.5 uM by LC-MS/MS analysis in presence of 3 mM NADPH and absence of UDPGA; format: ADME, Macaca mulatta; details: rhesus monkey, read-out: alphat1/2
Method in brief: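 Pooled liver microsomes at 1 mg/ml protein with 3 mM NADPH, 0.5 μM substrate in 65 mM potassium phosphate pH 7.4, 1% methanol, 37°C. Incubations stopped at 10, 20, 30, 60 and 90 min with ice-cold acetonitrile plus internal standard, then LC-MS/MS of parent remaining relative to time 0. Half-life from a two-parameter single exponential decay fit; n = 2 to 3.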

[9] = Metabolic stability in monkey liver microsomes assessed as half life during phase 1 and 2 at 0.5 uM by LC-MS/MS analysis in presence of 3 mM NADPH and […] UDPGA; format: ADME, Macaca mulatta; details: rhesus monkey, read-out: alphat1/2
Liver microsome [10] = test: Drug metabolism in human liver microsomes assessed as (3-(1H-indol-2-yl)phenyl)(3,4,5-trimethoxyphenyl)methanol formation at 0.5 uM after 2 hrs by LC-MS/MS analysis in presence of 3 mM NADPH; format: ADME
Method in brief: (§3)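 Pooled liver microsomes (1 mg/ml protein) incubated with 0.5 µM substrate and 3 mM NADPH in 65 mM potassium phosphate, pH 7.4, 1% methanol, at 37°C for 2 h. Stopped with ice-cold acetonitrile containing internal standard, centrifuged. Supernatant analysed by LC-MS/MS on a C18 column, 15-min gradient, with product ion scans for metabolite identification.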

Liver = test: Drug level in mouse liver microsomes assessed as compound retention time treated with 0.5 uM I-387 after 2 hrs by LC-MS/MS analysis; format: ADME; method in brief: as §3
Liver microsome [11] = test: Drug metabolism in rat liver microsomes assessed as (3-(1H-indol-2-yl)phenyl)(3,4,5-trimethoxyphenyl)methanol formation at 0.5 uM after 2 hrs by LC-MS/MS analysis in presence of 3 mM NADPH; format: ADME; method in brief: as §3
Liver microsome [12] = test: Drug level in dog liver microsomes assessed as compound retention time treated with 0.5 uM I-387 after 2 hrs by LC-MS/MS analysis; format: ADME, Canis lupus familiaris; method in brief: as §3
[13] = Retention time of the compound at 0.5 uM by LC-MS/MS analysis; format: physicochemical
Method in brief: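 After a 2 h incubation at 37°C with liver microsomes (1 mg/ml protein, 3 mM NADPH, 0.5 μM substrate, pH 7.4 phosphate buffer), samples were quenched with acetonitrile and centrifuged. Supernatant separated on a C18 column (15 min run, linear gradient 100% A to 100% B over 7 min) with LC-MS/MS ion trap detection.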

[14] = AUC (infinity) in ICR mouse at 1 mg/kg, iv by LC-MS/MS analysis; format: ADME, organism-based; set-up: time infinity, dose 1 mg/kg, route intravenous; details: plasma; method in brief: as §1
[15] = Volume of distribution at steady state in ICR mouse at 1 mg/kg, iv by LC-MS/MS analysis; format: ADME, organism-based; set-up: dose 1 mg/kg, route intravenous; details: in vivo, read-out: Vdss
Method in brief: (§4)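 Tail-vein injection in male ICR mice (5–6 weeks), vehicle 10% DMSO in PEG300. Serial terminal sampling of 3–4 mice per time point, with posterior vena cava blood. Plasma was acetonitrile-precipitated and measured by LC-MS/MS. Noncompartmental analysis of mean data: t1/2 = ln2/λz, CL = dose/AUC_inf, Vd_ss = CL × MRT_inf; n = 3/dose group.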

[16] = Volume of distribution at steady state in ICR mouse at 5 mg/kg, iv by LC-MS/MS analysis; format: ADME, organism-based; set-up: dose 5 mg/kg, route intravenous; details: in vivo, read-out: Vdss; method in brief: as §4
[17] = Cmax in ICR mouse at 15 mg/kg, iv by LC-MS/MS analysis; format: ADME, organism-based; set-up: dose 15 mg/kg, route intravenous; details: in vivo; method in brief: as §1
[18] = AUC (infinity) in ICR mouse at 15 mg/kg, iv by LC-MS/MS analysis; format: ADME, organism-based; set-up: time infinity, dose 15 mg/kg, route intravenous; details: plasma; method in brief: as §1
[19] = Cmax in ICR mouse at 1 mg/kg, ip by LC-MS/MS analysis; format: ADME, organism-based; set-up: dose 1 mg/kg, route intraperitoneal; details: in vivo; method in brief: as §1
[20] = Bioavailability in ICR mouse at 1 mg/kg, ip by LC-MS/MS analysis; format: ADME, organism-based; details: in vivo; method in brief: as §1
[21] = Terminal half life in ICR mouse at 5 mg/kg, ip by LC-MS/MS analysis; format: ADME, organism-based; set-up: dose 5 mg/kg, route intraperitoneal; details: in vivo, read-out: beta t1/2 (converted); method in brief: as §2

AUC(0-inf) [1]: 3750 ng·h/mL
half-life [2]: 8.7 h
Cmax [3]: 30 ng/mL
MRT inf [4]: 8.9 h
bioavailability [5]: 13%
MRT inf [6]: 8.9 h
Cmax [7]: 260 ng/mL
half-life at 0.5 µM [8]: 0.25 h
half-life at 0.5 µM [9]: 0.183 h
Drug metabolism (Liver microsome [10]): metabolite_detected
Retention_time (Liver): 11.3 min
Drug metabolism (Liver microsome [11]): metabolite_detected
Retention_time (Liver microsome [12]): 11.3 min
Retention_time [13]: 11.3 min
AUC(0-inf) [14]: 617 ng·h/mL
Vd [15]: 5.3 L/kg
Vd [16]: 3.8 L/kg
Cmax [17]: 7530 ng/mL
AUC(0-inf) [18]: 13400 ng·h/mL
Cmax [19]: 250 ng/mL
bioavailability [20]: 65%
half-life [21]: 4.9 h
SMILES: COc1cc(C(=O)c2cccc(-c3cc4ccccc4[nH]3)c2)cc(OC)c1OC
